Laboratory results reported in ChEMBL document CHEMBL3217467, “A structure-activity relationship study on multi-heterocyclic molecules: two linked thiazoles are required for cytotoxic activity” (Medchemcomm, 2013).
Active and inactive are the calls of the source. No cut-off for these calls is given here.

Legend:
[1] = tested on: HCT-116; assay: Cytotoxicity against human HCT116 cells assessed as growth inhibition after 72 hrs by CCK8 assay; format: functional, cell-based; details: HCT-116, 72 h
Summary of the method: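 HCT-116 cells seeded at 3000/well in DMEM with 10% FBS and left 24 h to adhere at 37°C in CO2. They were then exposed for 72 h to 1, 2, 5, 10, 20, 30 and 40 μM, with 1% DMSO and media-only controls. Readout was CCK-8 reduction, 1 h, absorbance at 450 nm. IC50 was taken from log concentration versus % survival curves; three experiments, quadruplicate points.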

[2] = tested on: HCT-116; assay: Cytotoxicity against human HCT116 cells assessed as growth inhibition at 40 uM after 72 hrs by CCK8 assay; format: functional; details: HCT-116, 72 h, read-out: GI
Summary of the method: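 HCT-116 cells seeded at 3000/well in DMEM with 10% FBS and allowed 24 h at 37°C in CO2. They were then treated 72 h at a single 40 uM concentration, with media-only and 1% DMSO controls. Fresh serum-free medium plus CCK-8 was added for 1 h at 37°C, and absorbance read at 450 nm as % cell survival.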

[3] = tested on: HCT-116; assay: Induction of apoptosis in human HCT116 cells assessed as plasma membrane budding at 10 uM after 24 hrs by Hoechst 33342 staining based microscopic analysis; format: functional, cell-based
Summary of the method: (§1)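 HCT 116 cells were plated at 20,000 per dish 24 h before treatment, then given 10 μM compound or 1% (v/v) DMSO control for 24 h. They were fixed in 1.5% glutaraldehyde in PBS for 1 h, washed with PBS, stained with 5 μg/ml Hoechst 33342 and imaged by confocal microscopy.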

[4] = tested on: HCT-116; assay: Induction of apoptosis in human HCT116 cells assessed as intact plasma membranes at 10 uM after 24 hrs by Hoechst 33342 staining based microscopic analysis; format: functional, cell-based; summary of the method: as §1
[5] = tested on: HCT-116; assay: Induction of apoptosis in human HCT116 cells assessed as chromatin condensation at 10 uM after 24 hrs by Hoechst 33342 staining based microscopic analysis; format: functional, cell-based; summary of the method: as §1
[6] = tested on: HCT-116; assay: Induction of apoptosis in human HCT116 cells assessed as nuclear condensation at 10 uM after 24 hrs by Hoechst 33342 staining based microscopic analysis; format: functional; summary of the method: as §1
[7] = tested on: HCT-116; assay: Induction of apoptosis in human HCT116 cells assessed as cell shrinkage and nuclear condensation at 10 uM after 24 hrs by Hoechst 33342 staining based microscopic analysis; format: functional; summary of the method: as §1

SMILES	IC50 [1]	inhibition of growth at 40 µM [2]	Activity [3]	Activity [4]	Activity [5]	Activity [6]	Activity [7]
COC(=O)c1nc(-c2csc(-c3csc(-c4coc(-c5coc([C@@H](NC(=O)OC(C)(C)C)[C@@H](C)OC(C)(C)C)n5)n4)n3)n2)oc1-c1ccccc1	18.2 µM	> 50%					
CCOC(=O)c1csc(-c2coc(-c3coc([C@@H](NC(=O)OC(C)(C)C)[C@@H](C)OC(C)(C)C)n3)n2)n1			inactive	Active	Active	12%	
COC(=O)c1coc(-c2coc([C@@H](NC(=O)OC(C)(C)C)[C@@H](C)OC(C)(C)C)n2)n1	> 100 µM						
CCOC(=O)c1csc(-c2csc([C@@H](NC(=O)OC(C)(C)C)[C@@H](C)OC(C)(C)C)n2)n1	19.4 µM	> 50%					
CCOC(=O)c1csc(-c2csc(-c3csc([C@@H](NC(=O)OC(C)(C)C)[C@@H](C)OC(C)(C)C)n3)n2)n1	26.5 µM	> 50%	inactive	Active	Active		30%
COC(=O)c1nc(-c2csc(-c3csc(-c4csc(-c5csc([C@@H](NC(=O)OC(C)(C)C)[C@@H](C)OC(C)(C)C)n5)n4)n3)n2)oc1-c1ccccc1	18.7 µM	> 50%					
